Test results reported in ChEMBL document CHEMBL1150327, “E,E-2-Benzylidene-6-(nitrobenzylidene)cyclohexanones: syntheses, cytotoxicity and an examination of some of their electronic, steric, and hydrophobic properties” (Bioorg Med Chem, 2008).
pIC50: −log10 of the molar value. Active and inactive are the calls of the source. The calls are words filed in the database; no cut-off is given here.

Columns and labels:
[1] = Lipophilicity, log P of the compound; type: physicochemical; conditions: calculated
How it was run: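 Calculated logP, generated with the JME molecular editor rather than measured.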

L1210 = test: Cytotoxicity against mouse L1210 cells after 48 hrs; type: functional, cell-based; conditions: L1210, 48 h
How it was run: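 Murine L1210 lymphoid leukemia cells exposed to graded compound concentrations in RPMI 1640 at 37 °C for 48 h. IC50 is the concentration giving 50% growth inhibition.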

CCRF-CEM = test: Cytotoxicity against human CEM cells after 72 hrs; type: functional, cell-based
How it was run: (§1)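 Compounds tested over a range of concentrations on cells in RPMI 1640 medium at 37 °C for 72 h. IC50 taken as the concentration inhibiting cell growth by 50%.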

[2] = Cytotoxicity against human Molt4/C8 cells after 72 hrs; type: functional, cell-based; conditions: MOLT-4, 72 h; how it was run: as §1
Liver = test: Stimulation of respiration in rat liver mitochondria; type: functional
How it was run: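 Liver mitochondria isolated from rats anesthetized with isoflurane and decapitated. Oxygen consumption measured by polarography. Compound tested at 10 μM, with a DMSO solvent control (4 μL). Differences judged against standard deviations.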

logP [1] | SMILES | pIC50 (L1210) | pIC50 (CCRF-CEM) | pIC50 [2] | Activity (Liver)
5.38 | O=C1/C(=C/c2ccc(Cl)cc2)CCC/C1=C\c1ccccc1[N+](=O)[O-] | 5.03 | 5.76 | 5.41 | 
4.8 | CN(C)c1ccc(/C=C2\CCC/C(=C\c3ccccc3[N+](=O)[O-])C2=O)cc1 | 3.79 | 3.77 | 3.91 | 
4.76 | COc1ccc(/C=C2\CCC/C(=C\c3ccccc3[N+](=O)[O-])C2=O)cc1 | 4.37 | 5.13 | 5.05 | 
4.9 | O=C1/C(=C/c2ccccc2)CCC/C1=C\c1cccc([N+](=O)[O-])c1 | 5.03 | 5.64 | 5.77 | 
4.33 | COc1cc(/C=C2\CCC/C(=C\c3ccccc3[N+](=O)[O-])C2=O)cc(OC)c1OC | 5.82 | 6.40 | 6.15 | Active
4.93 | O=C1/C(=C/c2ccccc2)CCC/C1=C\c1ccc([N+](=O)[O-])cc1 | 5.01 | 5.03 | 5.08 | 
5.06 | O=C1/C(=C/c2ccc(F)cc2)CCC/C1=C\c1cccc([N+](=O)[O-])c1 | 4.79 | 5.30 | 5.29 | 
5.15 | Cc1ccc(/C=C2\CCC/C(=C\c3ccccc3[N+](=O)[O-])C2=O)cc1 | 5.11 | 5.22 | 5.12 | 
4.86 | O=C1/C(=C/c2ccc(F)cc2)CCC/C1=C\c1ccccc1[N+](=O)[O-] | 5.08 | 5.82 | 5.73 | 
4.7 | O=C1/C(=C/c2ccccc2)CCC/C1=C\c1ccccc1[N+](=O)[O-] | 5.32 | 6.03 | 5.83 | 

The next lines start with the compound.

SMILES | logP [1] | pIC50 (L1210) | pIC50 (CCRF-CEM) | pIC50 [2] | Activity (Liver)
COc1cc(/C=C2\CCC/C(=C\c3ccc([N+](=O)[O-])cc3)C2=O)cc(OC)c1OC | 4.56 | 5.16 | 5.34 | 5.19 | Active
O=C1CCCC/C1=C\c1cccc([N+](=O)[O-])c1 |  | 4.30 | 5.09 | 5.08 | 
O=C1/C(=C/c2ccc(Cl)cc2)CCC/C1=C\c1ccc([N+](=O)[O-])cc1 | 5.61 | 5.03 | 5.09 | 5.04 | 
O=C1/C(=C/c2ccc(Cl)cc2)CCC/C1=C\c1cccc([N+](=O)[O-])c1 | 5.58 | 5.04 | 5.76 | 5.69 | 
CN(C)c1ccc(/C=C2\CCC/C(=C\c3ccc([N+](=O)[O-])cc3)C2=O)cc1 | 5.03 | < 3.30 | < 3.30 | < 3.30 | 
O=C1CCCC/C1=C\c1ccccc1[N+](=O)[O-] |  | 4.62 | 4.44 | 4.48 | 
Cc1ccc(/C=C2\CCC/C(=C\c3cccc([N+](=O)[O-])c3)C2=O)cc1 | 5.35 | 4.38 | 5.00 | 5.02 | 
O=C1/C(=C/c2ccc(F)cc2)CCC/C1=C\c1ccc([N+](=O)[O-])cc1 | 5.08 | 4.57 | 4.73 | 4.77 | 
CN(C)c1ccc(/C=C2\CCC/C(=C\c3cccc([N+](=O)[O-])c3)C2=O)cc1 | 5.01 | 3.81 | 4.93 | 4.96 | 
COc1cc(/C=C2\CCC/C(=C\c3cccc([N+](=O)[O-])c3)C2=O)cc(OC)c1OC | 4.53 | 4.37 | 4.34 | 4.36 | 
COc1ccc(/C=C2\CCC/C(=C\c3ccc([N+](=O)[O-])cc3)C2=O)cc1 | 4.98 | 3.62 | 3.60 | 3.52 | 
O=C1CCCC/C1=C\c1ccc([N+](=O)[O-])cc1 |  | 4.33 | 4.71 | 4.86 | 
COc1ccc(/C=C2\CCC/C(=C\c3cccc([N+](=O)[O-])c3)C2=O)cc1 | 4.96 | 4.53 | 5.09 | 5.10 | 
Cc1ccc(/C=C2\CCC/C(=C\c3ccc([N+](=O)[O-])cc3)C2=O)cc1 | 5.38 | 5.09 | 5.07 | 5.07 | 
